≈ marks a conversion by molar mass, not a printed value.
Tests used:
Klebsiella pneumoniae = assay: Antibacterial activity against Klebsiella pneumoniae ATCC 13883 assessed as reduction in bacterial growth incubated for 18 to 24 hrs by broth microdilution method; type: functional
Summary of the method: (§1)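 Bacteria grown overnight in cation-adjusted Mueller Hinton broth (CAMHB) at 37 °C, diluted 50-fold and grown 1.5–3 h to mid-log, then inoculated at 5×10^5 CFU mL^-1. Two-fold serial dilutions gave final 0.0039–64 μg mL^-1, plated in duplicate. Incubated 37 °C for 18–24 h. MIC was the lowest concentration with no visible growth (n ≥ 3).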

Bacillus subtilis = assay: Antibacterial activity against Bacillus subtilis ATCC 6051 assessed as reduction in bacterial growth incubated for 18 to 24 hrs by broth microdilution method; type: functional; summary of the method: as §1
Acinetobacter baumannii = assay: Antibacterial activity against Acinetobacter baumannii ATCC 19606 assessed as reduction in bacterial growth incubated for 18 to 24 hrs by broth microdilution method; type: functional; conditions: ATCC 19606 = CIP 70.34 = JCM 6841; summary of the method: as §1
Staphylococcus aureus = assay: Antibacterial activity against Staphylococcus aureus ATCC 25923 assessed as reduction in bacterial growth incubated for 18 to 24 hrs by broth microdilution method; type: functional; summary of the method: as §1
Enterococcus faecium = assay: Antibacterial activity against Enterococcus faecium ATCC 35667 assessed as reduction in bacterial growth incubated for 18 to 24 hrs by broth microdilution method; type: functional; summary of the method: as §1
Escherichia coli [1] = assay: Antibacterial activity against Escherichia coli MB4902 harbouring lpxC mutant assessed as reduction in bacterial growth incubated for 18 to 24 hrs by broth microdilution method; type: functional
Summary of the method: (§2)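 Broth microdilution in cation-adjusted Mueller Hinton broth. Overnight 37 °C cultures were diluted 50-fold and grown 1.5–3 h to mid-log, then seeded at 5×10^5 CFU mL^-1. Compounds were two-fold serially diluted, final range 0.0039–64 μg mL^-1, in duplicate. Plates were incubated at 37 °C for 18–24 h.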

[2] = Drug uptake in Escherichia coli AG102 incubated for 30 to 45 mins by Hoechst 33342 and Syto9 staining based confocal microscopy; type: ADME
Summary of the method: (§3)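 Colonies from LB agar were grown overnight in CAMHB at 37 °C, diluted ~40-fold and grown to OD600 0.4–0.6. Cells were pelleted, washed in HBSS and incubated with probe (50–100 μM) in HBSS at 37 °C for 30–45 min. […] were stained with Hoechst 33342 (5 μg mL^-1) or Syto-9 (10 μM) for 20 min, and membranes with FM4-64FX (5 μg mL^-1) for 5 min on ice. Samples were mounted and imaged by confocal microscopy.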

[3] = Drug uptake in Staphylococcus aureus incubated for 30 to 45 mins by Hoechst 33342 and Syto9 staining based confocal microscopy; type: ADME; summary of the method: as §3
[4] = Drug uptake in Escherichia coli AG102 incubated for 30 to 45 mins in presence of CCCP by Hoechst 33342 and Syto9 staining based confocal microscopy; type: ADME; summary of the method: as §3
Escherichia coli [5] = assay: Antibacterial activity against Escherichia coli ATCC 25922 assessed as reduction in bacterial growth incubated for 18 to 24 hrs by broth microdilution method; type: functional
Summary of the method: (§4)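 Bacteria grown overnight in cation-adjusted Mueller Hinton broth (CAMHB) at 37 °C, diluted 50-fold and grown 1.5–3 h to mid-log, then inoculated at 5×10^5 CFU mL^-1. Two-fold serial dilutions gave final 0.0039–64 μg mL^-1, plated in duplicate. Incubated 37 °C for 18–24 h.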

Pseudomonas aeruginosa [6] = assay: Antibacterial activity against Pseudomonas aeruginosa PAO750 PAO397 harbouring delta efflux pump mutant assessed as reduction in bacterial growth incubated for 18 to 24 hrs by broth microdilution method; type: functional; summary of the method: as §2
Pseudomonas aeruginosa [7] = assay: Antibacterial activity against Pseudomonas aeruginosa ATCC 27853 assessed as reduction in bacterial growth incubated for 18 to 24 hrs by broth microdilution method; type: functional; summary of the method: as §4
Escherichia coli [8] = assay: Antibacterial activity against Escherichia coli MB5746 harbouring lpxC and tolC double mutant assessed as reduction in bacterial growth incubated for 18 to 24 hrs by broth microdilution method; type: functional; summary of the method: as §2
Escherichia coli [9] = assay: Antibacterial activity against Escherichia coli MB5747 harbouring tolC mutant assessed as reduction in bacterial growth incubated for 18 to 24 hrs by broth microdilution method; type: functional; summary of the method: as §2

| Compound | MIC (Klebsiella pneumoniae) [µg/mL] | MIC (Bacillus subtilis) [µg/mL] | MIC (Acinetobacter baumannii) [µg/mL] | MIC (Staphylococcus aureus) [µg/mL] | MIC (Enterococcus faecium) [µg/mL] | MIC (Escherichia coli [1]) [µg/mL] | Drug uptake [2] | Drug uptake [3] | Drug uptake [4] | MIC (Escherichia coli [5]) [µg/mL] | MIC (Pseudomonas aeruginosa [6]) [µg/mL] | MIC (Pseudomonas aeruginosa [7]) [µg/mL] | MIC (Escherichia coli [8]) [µg/mL] | MIC (Escherichia coli [9]) [µg/mL] |
| --- | --- | --- | --- | --- | --- | --- | --- | --- | --- | --- | --- | --- | --- | --- |
| O=C(O)c1cn(C2CC2)c2cc(N3CCNCC3)c(F)cc2c1=O [CIPROFLOXACIN] | 0.015 to 0.06 (≈ 0.0453 to 0.181 µM) | 0.06 to 0.313 (≈ 0.181 to 0.945 µM) | 0.5 to 1 (≈ 1.51 to 3.02 µM) | 0.125 to 0.5 (≈ 0.377 to 1.51 µM) | 1 to 8 (≈ 3.02 to 24.1 µM) | – | – | – | – | – | – | – | – | – |
| O=C(O)c1cn(C2CC2)c2cc(N3CCN(CCCn4cc(CNc5ccc([N+](=O)[O-])c6nonc56)nn4)CC3)c(F)cc2c1=O | 8 to 16 (≈ 12.6 to 25.3 µM) | 8 (≈ 12.6 µM) | 32 to 64 (≈ 50.6 to 101 µM) | 32 to 64 (≈ 50.6 to 101 µM) | 32 (≈ 50.6 µM) | 1 to 4 (≈ 1.58 to 6.32 µM) | Not Active | Active | Active | 8 (≈ 12.6 µM) | 4 (≈ 6.32 µM) | 32 to 64 (≈ 50.6 to 101 µM) | 0.06 to 0.125 (≈ 0.0948 to 0.198 µM) | 0.125 to 0.25 (≈ 0.198 to 0.395 µM) |
| [N-]=[N+]=NCCCN1CCN(c2cc3c(cc2F)c(=O)c(C(=O)O)cn3C2CC2)CC1 | 0.125 to 0.25 (≈ 0.302 to 0.603 µM) | 0.06 to 0.25 (≈ 0.145 to 0.603 µM) | 0.25 to 0.5 (≈ 0.603 to 1.21 µM) | 0.25 (≈ 0.603 µM) | 16 to 64 (≈ 38.6 to 154 µM) | 0.25 to 1 (≈ 0.603 to 2.41 µM) | – | – | – | 0.06 to 0.25 (≈ 0.145 to 0.603 µM) | 32 to 64 (≈ 77.2 to 154 µM) | 8 to 64 (≈ 19.3 to 154 µM) | 0.25 to 1 (≈ 0.603 to 2.41 µM) | 0.25 to 1 (≈ 0.603 to 2.41 µM) |
| CN(C)c1ccc2c(CC(=O)NCc3cn(CCCN4CCN(c5cc6c(cc5F)c(=O)c(C(=O)O)cn6C5CC5)CC4)nn3)cc(=O)oc2c1 | 4 to 32 (≈ 5.72 to 45.8 µM) | 4 (≈ 5.72 µM) | 32 (≈ 45.8 µM) | 16 (≈ 22.9 µM) | 32 to 64 (≈ 45.8 to 91.6 µM) | 2 (≈ 2.86 µM) | Active | Active | – | 2 (≈ 2.86 µM) | 2 to 8 (≈ 2.86 to 11.4 µM) | 32 to 64 (≈ 45.8 to 91.6 µM) | 0.5 to 1 (≈ 0.716 to 1.43 µM) | 0.5 to 1 (≈ 0.716 to 1.43 µM) |
